The subject of data set [1] is Aorta. Nature of the data set: Vasodilatory activity in Wistar rat endothelium-intact aorta assessed as reduction of acetylcholine-induced vasoconstriction. It is filed as functional, tissue-based. Put shortly:
(§1)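 Male Wistar rat aortic rings (~3 mm) in a myograph at 37 °C in oxygenated Krebs, stretched to 15 mN, with maximal contraction set by 60 mM KCl and endothelium checked with ACh. Precontracted rings received NHG as a single 100 μM dose or cumulatively at 1−100 μM. Parallel rings were exposed before and during dosing to L-NAME 200 μM, L-Arg 100 μM, Hb 10 μM or ODQ 50 μM.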

The test system of data set [2] is Aorta. Nature of the data set: Vasodilatory activity in Wistar rat endothelium-intact aorta assessed as reversibility of reduction of acetylcholine-induced vasoconstriction in presence of ODQ. The class given is functional. Further details: concentration or dose not given beside the values.
Data set [3] concerns Kidney. Nature of the data set: Prodrug activation in Wistar rat kidney homogenates assessed as formation of N-(4-Phenylethyl)-N'-hydroxyguanidine Hydrochloride after 10 to 40 mins. The class given is tissue-based. The settings on record: tissue homogenate.
Data set [4] has as its system Aorta. Put plainly: Vasodilatory activity in Wistar rat endothelium-intact aorta assessed as reduction of acetylcholine-induced vasoconstriction at 100 uM in presence of gamma-glutamyl transpeptidase. The class given is functional. Put shortly:
(§2)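 Aortic ring myograph (rat, 37 °C, Krebs, precontracted). The glutamyl prodrug at 10 mM was preincubated with γ-GT (100 mU/5 mM gly-gly) for 1 h at 37 °C before addition to the bath at 100 μM. Hemoglobin (10 μM), where present, was used as NO scavenger.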

Data set [5] deals with Aorta. Put plainly: Vasodilatory activity in Wistar rat endothelium-intact aorta assessed as reduction of acetylcholine-induced vasoconstriction at 100 uM. It is filed as functional, tissue-based. A digest of the protocol: as §1
In data set [6] the test system is Kidney. Put plainly: Vasodilatory activity in Wistar rat isolated perfused rat kidney model in presence of gamma-glutamyl transpeptidase. It is filed as functional, tissue-based. Put shortly:
(§3)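 Isolated perfused kidney from a pentobarbital-anaesthetized (i.p.) male Wistar rat, perfused at 10 mL/min with perfusion pressure read via a side-port transducer. After 20 min equilibration, pressure was raised to 120−140 mmHg with phenylephrine (0.3 μM increments). Compound was added cumulatively to the perfusate (1 μM to 1 mM).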

The subject of data set [7] is Kidney. Nature of the data set: Prodrug activation in Wistar rat kidney homogenates assessed as formation of N-(4-Phenylethyl)-N'-hydroxyguanidine Hydrochloride at 1 to 100 uM. The conditions noted are these: tissue homogenate, TDE = time-dependent effect. It is filed as tissue-based. Put shortly:
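Prodrug at 1, 10 or 100 μM was incubated with freshly pooled (n = 3) male Wistar rat kidney homogenate. Samples were taken every 15 min over 45 min, and the parent NHG was quantified by positive-ion LC-MS/MS on a C18 column with 0.1% formic acid in 95% water/5% acetonitrile. Total protein was determined by Lowry assay.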

The species entered for data set [8] is Rattus norvegicus. Put plainly: Induction of NOx production in Wistar rat renal cortex homogenates at 100 uM after 1 hr by Griess test in presence of L-NAME. The class given is functional, tissue-based. Put shortly:
(§4)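 Crude homogenates of liver, renal cortex or renal medulla from freshly killed adult male Wistar rats, prepared in ice-cold HBSS with 1% Triton X. NHG at 100 μM was incubated for 1 h at 37 °C, with or without L-NAME (200 μM), then spun at 1000g and 4 °C. NOx (nitrite + nitrate) was measured by Griess assay. n = 4−5; paired t-tests.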
Background: Nitrite, measured by Griess reagent, commonly stands in for NO production.

Data set [9] relates to Liver. Nature of the data set: Induction of NOx production in Wistar rat liver homogenates at 100 uM after 1 hr by Griess test in presence of L-NAME. The class given is functional, tissue-based. Put shortly: as §4
The species entered for data set [10] is Rattus norvegicus. Nature of the data set: Induction of NOx production in Wistar rat renal cortex homogenates at 100 uM after 1 hr by Griess test in presence of gamma-glutamyl transpeptidase. The class given is functional, tissue-based.
Data set [11] is filed under the species Rattus norvegicus. Put plainly: Induction of NOx production in Wistar rat renal cortex homogenates at 100 uM after 1 hr by Griess test. The class given is functional, tissue-based. Put shortly: as §4
A short description of data set [12]: Induction of xanthine/xanthine oxidase-mediated NOx production at 100 uM after 1 hr by Griess test in presence of allopurinol. It is filed as physicochemical. Put shortly:
(§5)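 Cell-free xanthine/xanthine oxidase (100 μM X / 100 mU XO) was made fresh daily in KPE buffer. NHG at 100 μM was incubated for 1 h at 37 °C, with or without allopurinol (100 μM), then centrifuged at 1000g and 4 °C. NOx was measured by Griess assay. n = 4−5; paired t-tests.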

Data set [13] is filed under the species Rattus norvegicus. Nature of the data set: Induction of NOx production in Wistar rat renal medullar homogenates at 100 uM after 1 hr by Griess test. It is filed as functional, tissue-based. The settings on record: Renal medulla. Put shortly: as §4
Data set [14] concerns Liver. Put plainly: Induction of NOx production in Wistar rat liver homogenates at 100 uM after 1 hr by Griess test in presence of gamma-glutamyl transpeptidase. The class given is functional, tissue-based.
Data set [15] is described as follows: Induction of xanthine/xanthine oxidase-mediated NOx production at 100 uM after 1 hr by Griess test. The class given is physicochemical. Put shortly:
as §5

Data set [16] concerns Aorta. Put plainly: Vasodilatory activity in Wistar rat endothelium-intact aorta assessed as reduction of acetylcholine-induced vasoconstriction at 100 uM in presence of ODQ. It is filed as functional, tissue-based. Put shortly:
as §1

The subject of data set [17] is Aorta. Nature of the data set: Vasodilatory activity in Wistar rat endothelium-intact aorta assessed as reduction of acetylcholine-induced vasoconstriction at 100 uM in presence of hemoglobin. It is filed as functional, tissue-based. A digest of the protocol: as §1
Data set [18] is described as follows: Induction of xanthine/xanthine oxidase-mediated NOx production at 100 uM after 1 hr by Griess test in presence of gamma-glutamyl transpeptidase. It is filed as physicochemical.
In data set [19] the test system is Aorta. Nature of the data set: Vasodilatory activity in Wistar rat endothelium-intact aorta assessed as reduction of acetylcholine-induced vasoconstriction at 100 uM in presence of L-NAME. The class given is functional, tissue-based. A digest of the protocol:
as §1

The species entered for data set [20] is Rattus norvegicus. Put plainly: Induction of NOx production in Wistar rat renal medullar homogenates at 100 uM after 1 hr by Griess test in presence of gamma-glutamyl transpeptidase. The class given is functional, tissue-based. The conditions noted are these: Renal medulla.
Data set [21] concerns Liver. Nature of the data set: Induction of NOx production in Wistar rat liver homogenates at 100 uM after 1 hr by Griess test. It is filed as functional, tissue-based. A digest of the protocol: as §4
The species named for data set [22] is Rattus norvegicus. Put plainly: Induction of NOx production in Wistar rat renal medullar homogenates at 100 uM after 1 hr by Griess test in presence of L-NAME. It is filed as functional, tissue-based. The settings on record: Renal medulla. A digest of the protocol: as §4
Data set [23] concerns Aorta. Nature of the data set: Vasodilatory activity in Wistar rat endothelium-intact aorta assessed as reduction of acetylcholine-induced vasoconstriction at 100 uM in presence of L-Arg. The class given is functional, tissue-based. Put shortly:
as §1

Data set [24] relates to Aorta. Nature of the data set: Vasodilatory activity in Wistar rat endothelium-intact aorta assessed as reduction of acetylcholine-induced vasoconstriction at 100 uM in presence of gamma-glutamyl transpeptidase and oxyhemoglobin. It is filed as functional, tissue-based. Put shortly: as §2
Data set [25] concerns Kidney. Put plainly: Vasodilatory activity in Wistar rat isolated perfused rat kidney model at 250 uM in presence of gamma-glutamyl transpeptidase. The class given is functional, tissue-based. Put shortly: as §3

This note sets out measurements from ChEMBL document CHEMBL2396521, “Development and characterization of glutamyl-protected N-hydroxyguanidines as reno-active nitric oxide donor drugs with therapeutic potential in acute renal failure” (J Med Chem, 2013).

What is called EC50 is the concentration that produces a half-maximal response.

Activity calls are given as the source filed them. The rule behind the calls is not given here.

Consider `Cl.N/C(=N\O)NCCc1cccc2ccccc12`, for which the EC50 in the data set on Aorta [1] was 50.1 µM. The Activity with Aorta [2] amounted to 1%.

Take `N/C(=N\OCc1ccc(NC(=O)CC[C@H](N)C(=O)O)cc1)NCCc1ccccc1`: the Drug metabolism entry is given as “Dose-dependent effect” in the data set on Kidney [3] and “tde” in the data set with Kidney [7]. Moreover, the outcome with Aorta [4], in the data set on Aorta [5] and in the data set with Aorta [2] was Active. Further, the EC50 in the data set with Kidney [6] is 50 µM.

Regarding `Cc1ccc(CCN/C(N)=N/O)cc1.Cl`, the EC50 with Aorta [1] is 12.6 µM. The Activity with Aorta [2] was found to be 35%.

As for `CCCCN/C(N)=N/O.Cl`, the 50% effective concentration (EC50) in the data set on Aorta [1] is 31.6 µM. Also, the Activity in the data set with Aorta [2] was determined as 100%.

Consider `N=C(NO)NCCC[C@H](N)C(=O)O`, for which the outcome in the data set listed under Rattus norvegicus [8], with Liver [9], in the data set listed under Rattus norvegicus [10], with Liver [14], with Aorta [16] and in the data set on Aorta [17] was inactive. The result in the data set with Aorta [19], in the data set filed under Rattus norvegicus [20], in the data set filed under Rattus norvegicus [22] and in the data set on Aorta [23] was inactive. In addition, the Activity in the data set filed under Rattus norvegicus [11] is 5 µM; in data set [12], “Not Active”; in the data set listed under Rattus norvegicus [13] it was 5 µM; in data set [15], 5 µM; in data set [18], “Not Active”; in the data set on Liver [21] it was 5 µM. Further, the result in the data set with Aorta [5] was Active.

Consider `Cl.N/C(=N\O)NCCc1ccc(Br)cc1`, for which the EC50 with Aorta [1] is 15.8 µM. Besides, in the data set on Aorta [2], the Activity is given as 34%.

On to `Cl.N/C(=N\O)NCCCc1ccccc1`, for which the EC50 in the data set with Aorta [1] is 15.8 µM. The Activity in the data set with Aorta [2] stood at 68%.

For the compound `Cl.N/C(=N\O)NCCCCc1ccccc1`, in the data set with Aorta [1], the EC50 was 631 µM. For the same compound, the Activity in the data set with Aorta [2] worked out at 28%.

Turning to `COc1ccc(CCN/C(N)=N/O)cc1.Cl`, the EC50 with Aorta [1] was 50.1 µM. For the same compound, in the data set on Aorta [2], the Activity is 40%.

As for `CN(CCCC(=O)O)/C(=N\O)NC(=O)CC[C@H](N)C(=O)O`, the outcome in the data set on Aorta [24] and with Aorta [5] was inactive. Besides, in the data set with Aorta [4], the Activity was 18%.

Regarding `CN(CCCC(=O)O)/C(N)=N/O`, the Activity was 1 µM in the data set listed under Rattus norvegicus [11], 1 µM in the data set filed under Rattus norvegicus [13], “Active” in data set [15] and 1 µM with Liver [21]. Also, the outcome with Aorta [19] was inactive. Also, the result in the data set with Aorta [5] was Active.

As to `COc1cccc(CCN/C(N)=N/O)c1.Cl`, the EC50 in the data set on Aorta [1] was 3.98 µM. Also, the Activity with Aorta [2] is 9%.

Take `CN(CCCC(=O)O)C(N)=O`: the outcome in the data set filed under Rattus norvegicus [8], in the data set with Liver [9] and in the data set listed under Rattus norvegicus [22] was Active. Besides, the Activity in the data set filed under Rattus norvegicus [11] is 1 µM; in data set [12] it was “Active”; in the data set listed under Rattus norvegicus [13] it was 1 µM; in data set [15], “Not Active”; in the data set with Liver [21] it was 1 µM. Further, in the data set with Aorta [1], the pEC50 entry was “inactive”.

Take `N[C@@H](CCC(=O)NCCCC(=O)N/C(=N\OC(=O)CCCNC(=O)CC[C@H](N)C(=O)O)NCCc1ccccc1)C(=O)O`: the outcome in the data set on Kidney [25] was inactive.

As to `Cl.N/C(=N\O)NCCc1ccc(Cl)cc1`, in the data set on Aorta [1], the 50% effective concentration (EC50) was 100 µM. Also, the Activity in the data set on Aorta [2] was determined as 11%.

With `N/C(=N\O)NCCc1ccc(O)cc1`, in the data set with Aorta [1], the EC50 was 63.1 µM.

With `Cl.N=C(NO)NCc1ccccc1`, the EC50 in the data set on Aorta [1] was 12.6 µM. Moreover, the Activity in the data set with Aorta [2] is reported as 37%.

On to `CN(CCCC(=O)O)c1noc(CC[C@H](N)C(=O)O)n1`, for which the result with Aorta [4] and in the data set with Aorta [5] was inactive.

On to `COc1ccccc1CCN/C(N)=N/O.Cl`, for which, in the data set on Aorta [1], the EC50 was 20 µM. Moreover, the Activity in the data set with Aorta [2] stood at 14%.

Consider `Cl.N/C(=N\O)NCCc1ccc(F)cc1`, for which the EC50 in the data set on Aorta [1] is 63.1 µM. Moreover, the Activity in the data set on Aorta [2] was 11%.

For `Cl.N/C(=N\O)NCCc1ccccc1`, in the data set on Aorta [1], the EC50 was 25.1 µM. Moreover, the result with Aorta [16], with Aorta [17], in the data set on Aorta [19] and in the data set on Aorta [23] was inactive. Also, the Activity in the data set on Aorta [2] is listed as 75%.
